In ChEMBL document CHEMBL3351351, “Synthesis and evaluation of sulfonylethyl-containing phosphotriesters of 3'-azido-3'-deoxythymidine as anticancer prodrugs” (Bioorg Med Chem, 2014):

Assays:
[1] = Half life in 0.1 M phosphate buffer at pH 7.4 at 37 degC by TLC; format: physicochemical
In short: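 Compound incubated in 0.1 M phosphate buffer pH 7.4 at 37 °C with shaking for varying times. Stopped with 2.0 M acetate buffer (pH 5) and ethanol, then chilled on ice and analysed by TLC. Percent parent left relative to zero-time control plotted against time; t1/2 = ln2/k from decay rate constant; mean ± SD of three independent experiments.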

[2] = Half life in human plasma by TLC; format: ADME, cell-free
In short: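 Freshly reconstituted lyophilized human plasma in 0.1 M phosphate buffer pH 7.4 (0.4 mL plasma solution plus 0.1 mL drug solution) incubated at 37 °C. Stopped as for the buffer test, proteins spun out at 3000 × g for 30 min, supernatant run on TLC. Half-life from first-order decay, three independent experiments; the ratio compares it with the buffer half-life.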

MCF7 = assay: Cytotoxicity against human MCF7 cells after 72 hrs by MTT assay; format: functional, cell-based; settings: MCF7, 72 h
[3] = Cytotoxicity against human H460 cells after 72 hrs by MTT assay; format: functional, cell-based; settings: NCI-H460, 72 h
[4] = Cytotoxicity against human KB-3-1 cells after 72 hrs by MTT assay; format: functional, cell-based; settings: KB 3-1, 72 h
SW-620 = assay: Cytotoxicity against human SW620 cells after 72 hrs by MTT assay; format: functional, cell-based; settings: SW-620, 72 h
143B [5] = assay: Cytotoxicity against human 143B cells after 72 hrs by MTT assay; format: functional, cell-based
143B [6] = assay: Cytotoxicity against human thymidine kinase-deficient 143B cells after 72 hrs by MTT assay; format: functional, cell-based
143B [7] = assay: Ratio of IC50 for human thymidine kinase-deficient 143B cells to IC50 for human 143B cells; format: functional
In short: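 143B kept in EMEM with 10% FBS and 1% penicillin/streptomycin; the TK-deficient 143B/TK⁻ line kept in EMEM with 0.015 mg/mL 5-BrdU.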

| SMILES | half-life [1] | half-life [2] | IC50 (MCF7) | IC50 [3] | IC50 [4] | IC50 (SW-620) | IC50 (143B [5]) | IC50 (143B [6]) | Ratio IC50 (143B [7]) |
| --- | --- | --- | --- | --- | --- | --- | --- | --- | --- |
| Cc1cn([C@H]2C[C@H](N=[N+]=[N-])[C@@H](COP(=O)(OC(C)C(C)S(=O)(=O)c3ccccc3)OC(C)C(C)S(=O)(=O)c3ccccc3)O2)c(=O)[nH]c1=O (some centres undefined) | 279 h | 70.1 h | 26.8 µM | 22.2 µM | 24.2 µM | 66.7 µM | 26.4 µM |  |  |
| Cc1cn([C@H]2C[C@H](N=[N+]=[N-])[C@@H](COP(=O)(OCC(c3ccccc3)S(=O)(=O)c3ccccc3)OCC(c3ccccc3)S(=O)(=O)c3ccccc3)O2)c(=O)[nH]c1=O (some centres undefined) | 2.16 h | 0.51 h | 14.1 µM | 7.13 µM | 9.82 µM | 42.2 µM | 14.2 µM | 19.7 µM | 1.2 |
| Cc1cn([C@H]2C[C@H](N=[N+]=[N-])[C@@H](COP(=O)(OCCS(=O)(=O)c3ccccc3)Oc3ccccc3)O2)c(=O)[nH]c1=O (some centres undefined) | 1.22 h | 0.45 h | 25.3 µM | 18.2 µM | 21.7 µM | 62.1 µM | 25.4 µM |  |  |
| Cc1ccc(OP(=O)(OCCS(=O)(=O)c2ccccc2)OC[C@H]2O[C@@H](n3cc(C)c(=O)[nH]c3=O)C[C@@H]2N=[N+]=[N-])cc1 (some centres undefined) | 1.32 h | 0.6 h | 28.2 µM | 24.7 µM | 27.1 µM | 71.7 µM | 28.3 µM |  |  |
| COc1ccc(OP(=O)(OCCS(=O)(=O)c2ccccc2)OC[C@H]2O[C@@H](n3cc(C)c(=O)[nH]c3=O)C[C@@H]2N=[N+]=[N-])cc1 (some centres undefined) | 1.53 h | 0.6 h | 20.4 µM | 12.3 µM | 15.2 µM | 47.3 µM | 20.2 µM | 25.3 µM | 1.3 |
| Cc1cn([C@H]2C[C@H](N=[N+]=[N-])[C@@H](COP(=O)(OCCS(=O)(=O)c3ccccc3)Oc3ccc(F)cc3)O2)c(=O)[nH]c1=O (some centres undefined) | 1.08 h | 0.37 h | 26.2 µM | 20.8 µM | 23.3 µM | 64.5 µM | 26.6 µM |  |  |
| Cc1cn([C@H]2C[C@H](N=[N+]=[N-])[C@@H](COP(=O)(OCCS(=O)(=O)c3ccccc3)Oc3ccc(Cl)cc3)O2)c(=O)[nH]c1=O (some centres undefined) | 0.79 h | 0.35 h | 25 µM | 17.9 µM | 21.4 µM | 61.3 µM | 24.4 µM |  |  |
| Cc1ccc(OP(=O)(OCCSc2ccccc2)OC[C@H]2O[C@@H](n3cc(C)c(=O)[nH]c3=O)C[C@@H]2N=[N+]=[N-])cc1 (some centres undefined) | 12 h | 20 h |  |  |  |  |  |  |  |
| Cc1cn([C@H]2C[C@H](N=[N+]=[N-])[C@@H](CO)O2)c(=O)[nH]c1=O [ZIDOVUDINE] |  |  | 13.7 µM | 6.81 µM | 9.17 µM | 39.1 µM | 12.2 µM | 148 µM | 12.1 |

Further lines, with some results ahead:

| half-life [1] | half-life [2] | SMILES | IC50 (MCF7) | IC50 [3] | IC50 [4] | IC50 (SW-620) | IC50 (143B [5]) | IC50 (143B [6]) | Ratio IC50 (143B [7]) |
| --- | --- | --- | --- | --- | --- | --- | --- | --- | --- |
| 0.71 h | 0.23 h | Cc1cn([C@H]2C[C@H](N=[N+]=[N-])[C@@H](COP(=O)(OCCS(=O)(=O)c3ccccc3)OCCS(=O)(=O)c3ccccc3)O2)c(=O)[nH]c1=O | 16.3 µM | 7.59 µM | 11 µM | 43 µM | 16.3 µM |  |  |
| 1.09 h | 0.4 h | Cc1ccc(S(=O)(=O)CCOP(=O)(OCCS(=O)(=O)c2ccc(C)cc2)OC[C@H]2O[C@@H](n3cc(C)c(=O)[nH]c3=O)C[C@@H]2N=[N+]=[N-])cc1 | 19.6 µM | 11.3 µM | 14.4 µM | 46.6 µM | 19.6 µM |  |  |
| 1.44 h | 0.55 h | COc1ccc(S(=O)(=O)CCOP(=O)(OCCS(=O)(=O)c2ccc(OC)cc2)OC[C@H]2O[C@@H](n3cc(C)c(=O)[nH]c3=O)C[C@@H]2N=[N+]=[N-])cc1 | 6.38 µM | 1.71 µM | 4.68 µM | 7.62 µM | 5.45 µM | 5.16 µM | 0.9 |
| 0.36 h | 0.13 h | Cc1cn([C@H]2C[C@H](N=[N+]=[N-])[C@@H](COP(=O)(OCCS(=O)(=O)c3ccc(Cl)cc3)OCCS(=O)(=O)c3ccc(Cl)cc3)O2)c(=O)[nH]c1=O | 9.46 µM | 4.47 µM | 7.84 µM | 11.6 µM | 7.83 µM | 8.8 µM | 1.1 |
| 0.07 h | 0.02 h | Cc1cn([C@H]2C[C@H](N=[N+]=[N-])[C@@H](COP(=O)(OCCS(=O)(=O)c3ccc([N+](=O)[O-])cc3)OCCS(=O)(=O)c3ccc([N+](=O)[O-])cc3)O2)c(=O)[nH]c1=O | 22.9 µM | 15.2 µM | 20.4 µM | 57 µM | 23.1 µM |  |  |
| 13.6 h | 4.21 h | Cc1cn([C@H]2C[C@H](N=[N+]=[N-])[C@@H](COP(=O)(OCC(C)S(=O)(=O)c3ccccc3)OCC(C)S(=O)(=O)c3ccccc3)O2)c(=O)[nH]c1=O (some centres undefined) | 27.6 µM | 23.7 µM | 25.2 µM | 68.2 µM | 27.4 µM |  |  |
| 3.56 h | 1.35 h | Cc1cn([C@H]2C[C@H](N=[N+]=[N-])[C@@H](COP(=O)(OC(C)CS(=O)(=O)c3ccccc3)OC(C)CS(=O)(=O)c3ccccc3)O2)c(=O)[nH]c1=O (some centres undefined) | 22.4 µM | 14.6 µM | 18.4 µM | 54.8 µM | 22.5 µM |  |  |
| 5.42 h | 1.77 h | CCC(CS(=O)(=O)c1ccccc1)OP(=O)(OC[C@H]1O[C@@H](n2cc(C)c(=O)[nH]c2=O)C[C@@H]1N=[N+]=[N-])OC(CC)CS(=O)(=O)c1ccccc1 (some centres undefined) | 12.2 µM | 5.13 µM | 8.28 µM | 27.8 µM | 11.5 µM | 13.3 µM | 1.2 |
